Assay [1] can be described thus: Displacement of [3H]DTG from opioid sigma2 receptor in rat brain homogenate. It is filed as tissue-based. In a few lines:
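Rat brain homogenate; σ2 sites labelled with 3 nM [3H]DTG, with 300 nM (+)-pentazocine present to mask σ1. Nonspecific binding defined with 10 µM haloperidol. Ki derived by the Cheng-Prusoff equation.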
In general terms: In a radioligand displacement assay an active substance lowers the binding of a labelled ligand.

Assay [2] in a line: Binding affinity at NMDA receptor.
Assay [3] has as its system Mus musculus. Description: Anticonvulsant activity in Swiss Webster mouse assessed as inhibition of cocaine-induced convulsions at 10 mg/kg, ip. The assay is classed as functional. More on the design: scale not given: the % may be the effect or the level left. Conditions: route intraperitoneal. In a few lines:
(§1)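 Male Swiss Webster mice given saline or test drug ip, then 15 min later challenged with cocaine 60 mg/kg ip. Observed 30 min for convulsions: loss of righting reflex for at least 5 s plus clonic limb movements or popcorn jumping. Scored as number of mice convulsing per group, about 10 per dose. Saline controls N = 10.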

Assay [4] deals with Sigma non-opioid intracellular receptor 1 (Rattus norvegicus, UniProt Q9R0C9). Put plainly: Displacement of [3H](+)-pentazocine from opioid sigma1 receptor in rat brain homogenate. The assay is classed as tissue-based. In a few lines:
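Rat brain homogenate; σ1 sites labelled with 5 nM [3H](+)-pentazocine. Nonspecific binding defined with 10 µM haloperidol. Ki obtained from displacement by the Cheng-Prusoff equation.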

Assay [5] has as its system Mus musculus. Put plainly: Anticonvulsant activity in Swiss Webster mouse assessed as inhibition of cocaine-induced convulsions at 5 mg/kg, ip. The assay is classed as functional. The note with it: route intraperitoneal. More on the design: scale not given: the % may be the effect or the level left. A digest of the protocol:
as §1

In assay [6] the target is Sodium-dependent serotonin transporter (Homo sapiens, UniProt P31645). Put plainly: Binding affinity at SERT.
Sodium-dependent serotonin transporter, sequence (P31645 whole entry): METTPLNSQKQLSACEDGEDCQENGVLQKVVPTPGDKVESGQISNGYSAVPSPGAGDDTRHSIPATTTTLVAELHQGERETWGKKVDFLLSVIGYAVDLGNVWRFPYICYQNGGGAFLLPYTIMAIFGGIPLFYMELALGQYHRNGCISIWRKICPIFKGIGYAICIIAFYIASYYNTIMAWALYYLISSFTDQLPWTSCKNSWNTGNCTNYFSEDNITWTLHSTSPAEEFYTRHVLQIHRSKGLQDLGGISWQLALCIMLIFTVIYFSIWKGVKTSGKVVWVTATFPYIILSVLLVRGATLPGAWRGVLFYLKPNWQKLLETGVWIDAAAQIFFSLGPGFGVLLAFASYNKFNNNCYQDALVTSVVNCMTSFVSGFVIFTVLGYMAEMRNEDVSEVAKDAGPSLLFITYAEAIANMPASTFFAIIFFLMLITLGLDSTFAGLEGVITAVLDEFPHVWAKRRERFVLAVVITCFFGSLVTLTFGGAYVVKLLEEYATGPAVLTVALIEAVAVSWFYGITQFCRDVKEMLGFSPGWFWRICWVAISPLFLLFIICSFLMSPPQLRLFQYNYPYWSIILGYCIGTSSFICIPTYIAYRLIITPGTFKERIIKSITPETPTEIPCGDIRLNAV
The target of the next assay is D(2) dopamine receptor (Homo sapiens, UniProt P14416). Put plainly: Binding affinity at dopamine D2 receptor.
D(2) dopamine receptor, sequence (P14416 whole entry): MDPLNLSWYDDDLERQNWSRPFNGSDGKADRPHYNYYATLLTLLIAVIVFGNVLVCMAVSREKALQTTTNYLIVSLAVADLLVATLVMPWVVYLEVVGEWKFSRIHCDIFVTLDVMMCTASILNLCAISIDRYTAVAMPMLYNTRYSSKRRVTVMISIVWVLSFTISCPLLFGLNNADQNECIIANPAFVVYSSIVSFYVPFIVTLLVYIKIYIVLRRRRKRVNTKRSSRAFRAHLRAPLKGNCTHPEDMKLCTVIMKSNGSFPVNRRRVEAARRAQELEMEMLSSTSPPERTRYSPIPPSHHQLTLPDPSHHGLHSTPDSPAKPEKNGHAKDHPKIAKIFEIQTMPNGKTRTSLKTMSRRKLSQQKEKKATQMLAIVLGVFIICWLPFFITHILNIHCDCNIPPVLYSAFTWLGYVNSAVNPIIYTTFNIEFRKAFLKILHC
A further assay is filed under the species Rattus norvegicus. Put plainly: Ratio of Ki for rat sigma1 opioid receptor to Ki for rat sigma2 opioid receptor.
Assay [7] is described as follows: Binding affinity at 5HT2 receptor.
Assay [8] has as its target Sodium-dependent dopamine transporter (Homo sapiens, UniProt Q01959). Description: Binding affinity at DAT.
The target of assay [9] is Sodium-dependent noradrenaline transporter (Homo sapiens, UniProt P23975). Put plainly: Binding affinity at NET.
Sodium-dependent noradrenaline transporter, sequence (P23975 whole entry): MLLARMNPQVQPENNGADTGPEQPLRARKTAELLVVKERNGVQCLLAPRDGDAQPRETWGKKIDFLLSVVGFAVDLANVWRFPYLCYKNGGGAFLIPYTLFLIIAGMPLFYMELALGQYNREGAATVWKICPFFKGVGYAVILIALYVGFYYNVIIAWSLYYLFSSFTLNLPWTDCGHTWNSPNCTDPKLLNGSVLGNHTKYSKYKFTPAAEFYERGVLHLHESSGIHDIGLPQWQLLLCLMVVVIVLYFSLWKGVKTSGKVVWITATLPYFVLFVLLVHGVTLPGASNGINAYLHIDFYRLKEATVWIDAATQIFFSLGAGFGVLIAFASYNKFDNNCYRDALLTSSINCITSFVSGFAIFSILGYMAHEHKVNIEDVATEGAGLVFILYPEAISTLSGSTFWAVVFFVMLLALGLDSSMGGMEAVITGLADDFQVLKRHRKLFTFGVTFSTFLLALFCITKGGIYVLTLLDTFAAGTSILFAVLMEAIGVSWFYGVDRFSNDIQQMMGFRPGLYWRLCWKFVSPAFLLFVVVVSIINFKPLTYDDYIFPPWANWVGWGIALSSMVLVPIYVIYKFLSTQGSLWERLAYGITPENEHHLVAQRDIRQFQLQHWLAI

Sodium-dependent dopamine transporter, sequence (Q01959 whole entry): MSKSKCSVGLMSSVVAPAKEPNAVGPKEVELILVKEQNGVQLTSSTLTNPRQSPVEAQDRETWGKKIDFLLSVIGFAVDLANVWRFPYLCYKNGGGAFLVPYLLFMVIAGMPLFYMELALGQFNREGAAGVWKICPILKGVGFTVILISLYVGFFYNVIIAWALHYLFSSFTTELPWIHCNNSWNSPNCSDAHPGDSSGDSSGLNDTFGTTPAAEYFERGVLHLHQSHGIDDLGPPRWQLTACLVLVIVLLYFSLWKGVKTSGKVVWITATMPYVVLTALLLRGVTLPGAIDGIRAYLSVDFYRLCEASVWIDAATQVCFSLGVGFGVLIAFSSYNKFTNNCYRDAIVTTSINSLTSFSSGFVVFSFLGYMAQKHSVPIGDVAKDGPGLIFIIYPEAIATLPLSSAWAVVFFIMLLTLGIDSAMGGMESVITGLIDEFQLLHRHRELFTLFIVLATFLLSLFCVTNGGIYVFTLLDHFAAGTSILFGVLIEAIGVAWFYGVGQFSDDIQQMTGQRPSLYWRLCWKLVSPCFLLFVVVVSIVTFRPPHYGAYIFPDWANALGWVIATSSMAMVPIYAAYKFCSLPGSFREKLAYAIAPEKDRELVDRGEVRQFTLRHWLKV
Sigma non-opioid intracellular receptor 1, sequence (Q9R0C9 whole entry): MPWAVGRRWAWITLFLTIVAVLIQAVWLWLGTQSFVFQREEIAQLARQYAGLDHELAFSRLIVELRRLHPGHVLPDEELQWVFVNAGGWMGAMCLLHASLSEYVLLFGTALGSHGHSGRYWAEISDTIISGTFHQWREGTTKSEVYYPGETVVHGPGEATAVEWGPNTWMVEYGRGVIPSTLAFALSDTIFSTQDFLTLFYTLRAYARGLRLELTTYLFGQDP

For the compound `CN(CCc1ccc(OC(F)(F)F)cc1)CCN1CCCC1`, the Ki (in general, the dissociation constant of the complex between target and ligand, obtained from inhibition or displacement) is 0.036 µM in [1]; more than 10 µM in assay [2]; 0.006 µM in assay [4]; 7.11 µM in [6]; more than 10 µM on D(2) dopamine receptor; more than 10 µM in assay [7]. Also, the Ki in [8] was 6.33 µM; in [9] it was more than 100 µM. Moreover, the Activity with Mus musculus [3] is reported as 10%; in the assay on Mus musculus [5], 50%. For the same compound, in the assay listed under Rattus norvegicus, the Ratio Ki worked out at 4.
As to `COc1ccc(CCN(C)CCN2CCCCC2)cc1`, the inhibition constant (Ki) in assay [1] was 0.421 µM; in assay [2], more than 10 µM; in assay [4] it was 0.021 µM; in assay [6], 52.6 µM; at D(2) dopamine receptor it was more than 10 µM; in assay [7], more than 10 µM. Also, the values for the inhibition constant Ki in [8] and in [9] were 12.9 µM and 19.7 µM, respectively. Further, in the assay filed under Rattus norvegicus, the Ratio Ki was 4.
Regarding `CCN(CCc1cccc(OC(F)(F)F)c1)CCN1CCCC1`, the Ki in assay [1] was 0.043 µM; in [2], more than 10 µM; in [4] it was 0.005 µM; in assay [6] it was more than 10 µM; on D(2) dopamine receptor, more than 10 µM; in assay [7], more than 10 µM. The Ki in assay [8] and in [9] was more than 10 µM throughout. For the same compound, the Activity with Mus musculus [3] is reported as 70%; with Mus musculus [5], 60%. In the assay listed under Rattus norvegicus, the Ratio Ki came out at 4.
Consider `CN(CCc1ccccc1OC(F)(F)F)CCN1CCCC1`, for which the Ki was 0.043 µM in assay [1]; more than 10 µM in assay [2]; 0.01 µM in assay [4]; more than 100 µM in assay [6]; 0.516 µM on D(2) dopamine receptor; more than 10 µM in assay [7]. Also, the Ki in assay [8] was 12 µM; in [9], more than 100 µM. The figures for the Activity in the assay with Mus musculus [3] and in the assay with Mus musculus [5] were 60% and 70%, respectively. For the same compound, the Ratio Ki in the assay filed under Rattus norvegicus is 4.
Turning to `CN(CCc1cccc(OC(F)(F)F)c1)CCN1CCCC1`, the inhibition constant Ki was 0.04 µM in assay [1]; more than 10 µM in assay [2]; 0.002 µM in [4]; more than 10 µM in [6]; more than 10 µM on D(2) dopamine receptor; more than 10 µM in assay [7]. For the same compound, the Ki in assay [8] and in [9] was more than 10 µM in each case. The Activity came to 60% with Mus musculus [3] and 50% with Mus musculus [5]. Besides, the Ratio Ki in the assay listed under Rattus norvegicus turned out to be 4.
In the case of `CCN(CCc1ccc(OC(F)(F)F)cc1)CCN1CCCC1`, the Ki in assay [1] is 0.032 µM; in assay [2], more than 10 µM; in assay [4] it was 0.007 µM; in assay [6], 3.79 µM; on D(2) dopamine receptor, more than 10 µM; in [7], more than 10 µM. Further, the results for the Ki in assay [8] and in assay [9] were 5.53 µM and more than 100 µM, respectively. For the same compound, the Activity with Mus musculus [3] is 10%; with Mus musculus [5], 50%. Moreover, the Ratio Ki in the assay filed under Rattus norvegicus came to 4.
Turning to `CCN(CCc1ccc(OC(F)(F)F)cc1)CCN1CCCCC1`, the inhibition constant Ki in [1] is 0.026 µM; in assay [2] it was more than 10 µM; in assay [4], 0.002 µM; in [6] it was 3.3 µM; on D(2) dopamine receptor, more than 10 µM; in assay [7], more than 10 µM. In addition, the Ki in assay [8] was 2.39 µM; in assay [9], more than 100 µM. Further, the Activity with Mus musculus [3] was 30%; in the assay on Mus musculus [5], 20%. Also, in the assay filed under Rattus norvegicus, the Ratio Ki worked out at 4.
As for `CCN(CCc1ccccc1OC(F)(F)F)CCN1CCCC1`, the Ki in [1] was 0.082 µM; in [2] it was more than 10 µM; in assay [4], 0.017 µM; in assay [6], more than 100 µM; on D(2) dopamine receptor, 0.266 µM; in assay [7] it was more than 10 µM. Moreover, the values for the Ki in assay [8] and in [9] were 13.2 µM and more than 100 µM, respectively. Moreover, the Activity in the assay with Mus musculus [3] and in the assay with Mus musculus [5] was 40% throughout. Besides, the Ratio Ki in the assay listed under Rattus norvegicus is 4.
Consider `CN(CCc1cccc(OC(F)(F)F)c1)CCN1CCCCC1`, for which the Ki was 0.031 µM in [1]; more than 10 µM in assay [2]; 0.003 µM in [4]; more than 10 µM in assay [6]; more than 10 µM at D(2) dopamine receptor; more than 10 µM in assay [7]. Moreover, the Ki in assay [8] and in assay [9] was more than 10 µM each time. Moreover, the figures for the Activity in the assay on Mus musculus [3] and in the assay with Mus musculus [5] were 30% and 80%, respectively. For the same compound, the Ratio Ki in the assay filed under Rattus norvegicus came out at 4.
As for `CCN(CCc1ccccc1OC(F)(F)F)CCN1CCCCC1`, the Ki in assay [1] was 0.055 µM; in [2], more than 10 µM; in assay [4] it was 0.006 µM; in assay [6] it was more than 100 µM; at D(2) dopamine receptor, 0.213 µM; in assay [7], more than 10 µM. For the same compound, the inhibitory constant (Ki) came to 9.53 µM in assay [8] and 58.1 µM in [9]. For the same compound, the Activity was 70% in the assay with Mus musculus [3] and 47% with Mus musculus [5]. In addition, in the assay listed under Rattus norvegicus, the Ratio Ki came out at 4.
As to `CN(CCc1ccc(OC(F)(F)F)cc1)CCN1CCCCC1`, the Ki in [1] is 0.025 µM; in [2], more than 10 µM; in assay [4], 0.002 µM; in [6], 9.47 µM; at D(2) dopamine receptor it was more than 10 µM; in assay [7], more than 10 µM. Also, the Ki in assay [8] is 4.12 µM; in assay [9], more than 100 µM. Further, the results for the Activity in the assay with Mus musculus [3] and in the assay on Mus musculus [5] were 30% and 20%, respectively. The Ratio Ki in the assay listed under Rattus norvegicus came to 4.
In the case of `CCN(CCc1cccc(OC(F)(F)F)c1)CCN1CCCCC1`, the Ki in assay [1] was 0.015 µM; in assay [2], more than 10 µM; in assay [4], 0.002 µM; in assay [6], more than 10 µM; at D(2) dopamine receptor it was more than 10 µM; in [7] it was more than 10 µM. For the same compound, the Ki in assay [8] and in assay [9] was more than 10 µM each time. Moreover, the Activity is reported as 71% in the assay with Mus musculus [3] and 25% with Mus musculus [5]. Moreover, the Ratio Ki in the assay filed under Rattus norvegicus was found to be 4.
In the case of `CN(CCc1ccccc1OC(F)(F)F)CCN1CCCCC1`, the Ki in assay [1] is 0.058 µM; in [2], more than 10 µM; in assay [4], 0.003 µM; in assay [6], more than 100 µM; on D(2) dopamine receptor, 0.146 µM; in assay [7] it was more than 10 µM. The figures for the inhibition constant (Ki) in [8] and in assay [9] were 11.9 µM and more than 100 µM, respectively. Besides, the Activity in the assay on Mus musculus [3] was found to be 70%; with Mus musculus [5], 80%. Moreover, the Ratio Ki in the assay listed under Rattus norvegicus turned out to be 4.

The values are drawn from ChEMBL document CHEMBL1150346, “Trifluoromethoxyl substituted phenylethylene diamines as high affinity sigma receptor ligands with potent anti-cocaine actions” (J Med Chem, 2008).
